CHOP inh: inhibitors of CHOP induction in ER stress response; CHO-K1 CHOP-promoter luciferase, tunicamycin-induced, 15-18 h; inhibition, % at 10 µM; 220,000 compounds, 3.8% hits;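 active = compounds that reduced the stress-induced luciferase reporter signal by more than about 70% of percent inhibition, limit read from the data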;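 note: 0% = tunicamycin plus vehicle and 100% = wells without tunicamycin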
Tb MetRS inh: Trypanosoma brucei MetRS inhibition; 360,000 compounds, 0.4% hits; inhibition, % at 11.9 µM; purified T. brucei MetRS, ATP depletion, Kinase-Glo luminescence;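 active = inhibition above a per-plate cutoff of the control wells' mean inhibition plus 3 SD, cut at about 5.5% in these data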;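 note: 0% = DMSO wells median and 100% = median of wells with control inhibitor compound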
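System: purified T. brucei MetRS enzyme / Detection: Kinase-Glo luciferase luminescence reporting remaining unconsumed ATP / Medium: HEPES buffer with MgCl2, KCl, DTT, spermine, BSA, pyrophosphatase / Replication: singlicate, one well per compound / Evaluation: percent inhibition relative to median high and low control wells / Schedule: 2 h aminoacylation at 25 °C after 15 min preincubation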
V-ATPase pHluor: regulators of yeast V-ATPase proton transport; S. cerevisiae, pHLuorin cytosolic pH fluorescence; response, % at 10 µM; 350,000 compounds, 0.37% hits; in the data active = response mostly above about 7.3%, no sharp cut-off; inactive = mostly below about 5.4%; note: actives read high
UPR XBP1 act: adaptive UPR (XBP1) activation; CHO-XBP1 luciferase reporter, IRE1-XBP1 UPR activation, luminescence; percent of tunicamycin response, DMSO as zero; activation, % at 20 µM; 330,000 compounds, 0.33% hits;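 active = versus positive control, 20 µM dose yields 30% or more activation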;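 note: 100% = tunicamycin at 10 µg/mL and 0% = DMSO only wells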
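Material: CHO-XBP1 cells stably carrying IRE1-XBP1-driven luciferase reporter | Medium: F12 with 10% serum | Compound dosing: 20 µM single concentration, DMSO 1% | Incubation: Overnight seeding at 37 °C, 6 h compound treatment at 37 °C | Detection: Steady-Glo luminescence read | Read-out basis: % activation of reporter signal versus tunicamycin and DMSO controls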
UPR CHOP act: apoptotic UPR (CHOP) activation; CHO-CHOP luciferase reporter, luminescence; percent of tunicamycin response over DMSO baseline; activation, % at 10 µM; 330,000 compounds, 0.34% hits;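 active = at 10 µM dose, activation of 40% or more, normalized to positive control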;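 note: 100% = tunicamycin at 10 µg/mL and 0% = DMSO alone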
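Assay system: CHO cells with stable CHOP pathway luciferase reporter; Buffer or medium: F12 plus 10% serum; Times: 16-18 h cell attachment, then 6 h compound exposure, 37 °C; Signal: luciferase luminescence; Read-out basis: percent activation relative to tunicamycin control; Control set: tunicamycin high control, DMSO low control.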
The depositor's hits bear a star; / = not tested or not shown. Only a selection was taken, and hits are over-represented in it overall.

SMILES	CHOP inh	Tb MetRS inh	V-ATPase pHluor	UPR XBP1 act	UPR CHOP act
COC(=O)c1ccc(Nc2c([N+](=O)[O-])ccc3nonc23)cc1	/	0	-2	8	0
Cc1cccc(NC(=O)Cn2c(O)c(N=NC(N)=S)c3ccccc32)c1	94*	1	3	-2	3
Cc1cc(Oc2ccccc2)nc(-c2ccccc2)n1	78*	0	3	3	0
COc1ccc(CN2C(=O)C(CC(=O)NCC3CCCCC3)CC(C(=O)N(C(C)C)C(C)C)=C2C)cc1 (stereo not drawn)	/	-1	1	/	/
COc1ccc2cc3c(N)nn(C(=O)Cc4ccc(Cl)cc4)c3nc2c1	83*	0	2	-2	1
Nc1cccc2c1C(=O)N(C(=O)c1ccco1)C2=O	0	-1	-3	-5	-1
O=C(Nc1ccc(N2CCOCC2)cc1)c1cnsn1	78*	0	3	-6	-11
Cc1cccc(NC(=O)C2C3CCC4C(CCC32)C4(Cl)Cl)c1 (stereo not drawn)	76*	0	-1	3	2
Cc1cc(C)cc(NC(=O)c2cccn2-c2ncc(C(F)(F)F)cc2Cl)c1	74*	0	5	0	1
Cc1ccc(NC(=O)c2ccc(-c3nn(C)c(=O)c4ccccc34)cc2)cc1	74*	0	3	0	-1
O=C(Nc1cccc(Cl)c1)Nc1ccc(Br)cc1F	91*	-1	-4	6	2
COc1ccc(CNC(=O)c2csc(Cc3ccc(Cl)cc3)n2)cc1	72*	2	-2	0	-1
COC(=O)c1cn(NC(=O)Cc2ccccc2OC)c(=O)c2ccccc12	-10	0	1	-2	1
O=C(CSc1nc2ccccc2[nH]1)N1CCN(c2ccc(F)cc2)CC1	32	1	-1	-2	-2
COc1cc(NC(=O)c2cccs2)c(C(=O)OCC(=O)c2cc(C)n(-c3ccccc3)c2C)cc1OC	85*	0	-1	-9	-10
COc1cccc(CNC(=O)[C@@H]2CCCN2C(=O)[C@H]2CCCCN2S(=O)(=O)c2ccc(OC)c(C)c2)c1	/	0	/	/	/
O=C(N/N=C/c1ccccc1Cl)c1ccncc1	/	-1	-1	2	1
O=C(N/N=C/c1ccccn1)c1cccc([N+](=O)[O-])c1	13	0	0	1	3
Cc1ccc(-c2oc3ncnc(N)c3c2-c2ccc(C)cc2)cc1	82*	-1	1	0	0
Cc1ccc(C(=O)N/N=C2\SCC(=O)N2c2cc(C)ccc2C)cc1	75*	0	-3	1	-2
Cc1cc(NC(=O)c2cc3n(n2)C(C(F)(F)F)CC(c2ccco2)N3)n(-c2ccccc2)n1 (stereo not drawn)	76*	0	3	-3	-1
CSc1cccc(NC(=O)CN(Cc2ccc(Cl)cc2)S(C)(=O)=O)c1	93*	3	3	-1	-1
CC(C)C1C2CCC(C2)C1N (stereo not drawn)	-12	/	/	/	/
COc1cccc(-n2c(N)c(C(=O)Nc3c(C)n(C)n(-c4ccccc4)c3=O)c3nc4ccccc4nc32)c1	46	-1	-2	-2	2
Cc1cccc(NC(=O)CSc2nnc(-c3cc(C)[nH]n3)n2N)c1	/	/	4	-3	1
SMILES	CHOP inh	Tb MetRS inh	V-ATPase pHluor	UPR XBP1 act	UPR CHOP act
Cc1ccc(Nc2nc(Nc3ccc(C)cc3)nc(SC3=NCCS3)n2)cc1	90*	-1	-1	3	5
c1ccc(CCNc2ccc3ncc(-c4cccc5ccccc45)n3n2)nc1	/	0	/	/	/
O=C(NCCC1=CCCCC1)C(=O)NCC(c1ccco1)N1CCN(c2ccccc2)CC1 (stereo not drawn)	94*	0	-2	17	3
Cc1cc2cc(CNC(=O)c3cc4ccccc4o3)ccc2n1C	89*	/	/	-2	0
CCCC(=O)Nc1nn(C)c2nc3cc(C)ccc3cc12	/	/	/	-2	3
COc1cc(/C=C2/NC(=O)NC2=O)cc(Br)c1OCc1ccccc1	94*	-1	6	3	-1
CCC(=O)NC(c1cccs1)c1ccc2cccnc2c1O (stereo not drawn)	86*	0	-3	5	23
NC(=O)c1ccc(OCC(F)(F)C(F)(F)C(F)(F)C(F)(F)C(F)(F)C(F)F)cc1	61	-1	-1	4	-1

High-throughput results from PubChem BioAssay.
